Here are results for ten compounds from ChEMBL document CHEMBL4138050, “Discovery of selective cystathionine β-synthase inhibitors by high-throughput screening with a fluorescent thiol probe” (Medchemcomm, 2017).

Molecules are shown by their SMILES. Calls of active or inactive are those of the source. No cut-off for these calls is given here. Where only a bound is given, the exact number is not on record here.

Data set [1] has as its target T1, Cystathionine beta-synthase (Homo sapiens) (UniProt P35520).
T1 sequence (whole entry): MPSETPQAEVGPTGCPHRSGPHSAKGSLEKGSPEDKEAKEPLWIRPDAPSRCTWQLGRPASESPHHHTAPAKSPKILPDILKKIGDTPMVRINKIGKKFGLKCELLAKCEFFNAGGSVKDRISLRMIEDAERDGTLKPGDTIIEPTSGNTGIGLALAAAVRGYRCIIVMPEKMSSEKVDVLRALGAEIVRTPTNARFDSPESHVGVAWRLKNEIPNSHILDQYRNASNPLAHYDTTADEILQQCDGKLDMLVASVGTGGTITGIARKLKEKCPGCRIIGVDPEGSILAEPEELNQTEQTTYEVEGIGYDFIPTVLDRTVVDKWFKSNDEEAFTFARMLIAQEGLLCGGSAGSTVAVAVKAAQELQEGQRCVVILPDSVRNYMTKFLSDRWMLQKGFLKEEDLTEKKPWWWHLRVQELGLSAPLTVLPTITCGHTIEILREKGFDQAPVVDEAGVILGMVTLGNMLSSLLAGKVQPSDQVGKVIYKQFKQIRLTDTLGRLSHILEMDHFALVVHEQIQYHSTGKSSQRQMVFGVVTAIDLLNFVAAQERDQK
Description: Reversible inhibition of full-length GST-fused human CBS using cysteine/homocysteine as substrate assessed as decrease in H2S production at 100 uM preincubated for 1 hr followed by ultrafiltration for 5 times.

In data set [2] the target is T2, Cystathionine beta-synthase (Homo sapiens, UniProt P35520).
T2 sequence (P35520 whole entry): T1 sequence (whole entry)
The experiment in a line: Inhibition of full-length GST-fused human CBS using cysteine/homocysteine as substrate assessed as decrease in H2S production preincubated for 3 mins in presence of homocysteine and lead nitrate followed by cysteine addition. A digest of the protocol: (§1)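 The H2S-producing activity of the purified human enzyme was measured with cysteine and homocysteine as substrates in 50 mM HEPES, pH 7.4, with 0.4 mM lead nitrate (lead sulfide read-out).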

For data set [3], the species on record is Homo sapiens. Description: Selectivity ratio of IC50 for N-terminal His-tagged CSE extracted from human HepG2 cells expressed in Escherichia coli BL21 (DE3) using cysteine as substrate assessed as decrease in H2S production to IC50 for full-length GST-fused human CBS using cysteine/homocysteine as substrate assessed as decrease in H2S production.
Data set [4] concerns the target T3, Cystathionine gamma-lyase (Homo sapiens, UniProt P32929). The experiment in a line: Inhibition of N-terminal His-tagged CSE extracted from human HepG2 cells expressed in Escherichia coli BL21 (DE3) using cysteine as substrate assessed as decrease in H2S production preincubated for 3 mins in presence of lead nitrate followed by cysteine addition. The method in brief: as §1

In data set [5] the test system is HT-29. The experiment in a line: Antiproliferative activity against human HT-29 cells assessed as decrease in cell viability after 24 hrs by CCK8 assay. In kind it is functional, cell-based. The conditions noted are these: HT-29, 24 h. The method in brief: (§2)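 Viability of HT29 colon cancer cells and of NCM356 normal colon mucosal epithelial cells was measured across a concentration range and expressed relative to the control group. IC50 was taken from the dose–response curve. For HT29, values are means ± SD with n = 6.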

Data set [6] in a line: Selectivity index, ratio of IC50 for human NCM356 cells to IC50 for human HT-29 cells. The conditions noted are these: NCM356 cells versus HT-29 cells. It is filed as toxicity.
Data set [7] can be described thus: Antiproliferative activity against human NCM356 cells assessed as decrease in cell viability after 24 hrs by CCK8 assay. It is filed as cell-based. A digest of the protocol: as §2
The target of data set [8] is T2, Cystathionine beta-synthase. The experiment in a line: Inhibition of full-length GST-fused human CBS using methylcysteine as substrate measured for 10 mins by CPM probe-based fluorescence assay. A digest of the protocol: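 Enzyme source: full-length wild-type hCBS, 2 μg per reaction. Substrate: 10 mM methylcysteine. Buffer: 50 mM HEPES, pH 7.4, with 15 μM CPM thiol probe. Read-out: CH3SH release, followed as fluorescence at 460 nm (excitation 400 nm) over 600 s. Screening positive control: 100 μM AOAA. Secondary screen: compounds at 50 μM.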

Data set [9] addresses T3, Cystathionine gamma-lyase. The experiment in a line: Inhibition of N-terminal His-tagged CSE extracted from human HepG2 cells expressed in Escherichia coli BL21 (DE3) using methylcysteine as substrate measured for 10 mins by CPM probe-based fluorescence assay. The method in brief: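 Methanethiol release by purified human CSE was monitored continuously with 10 mM methylcysteine as substrate in 50 mM HEPES, pH 7.4. Thiol was trapped by the CPM fluorescent probe and read at 460 nm (excitation 400 nm). IC50 was taken from the dose–response curve.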

T3 sequence (P32929 whole entry): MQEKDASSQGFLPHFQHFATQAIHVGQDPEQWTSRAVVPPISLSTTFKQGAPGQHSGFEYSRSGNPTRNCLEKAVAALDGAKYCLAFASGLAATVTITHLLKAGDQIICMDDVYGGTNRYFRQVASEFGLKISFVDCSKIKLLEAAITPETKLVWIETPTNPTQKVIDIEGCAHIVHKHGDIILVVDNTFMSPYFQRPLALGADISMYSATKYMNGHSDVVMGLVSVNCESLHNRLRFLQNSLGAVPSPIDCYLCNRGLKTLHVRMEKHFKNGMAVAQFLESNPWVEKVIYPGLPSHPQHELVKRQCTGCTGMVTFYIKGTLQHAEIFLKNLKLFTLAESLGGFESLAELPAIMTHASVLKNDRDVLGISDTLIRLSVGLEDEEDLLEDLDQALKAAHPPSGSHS

Consider `Oc1cc(O)cc(CCC/C=C\CCCCCCCCCc2cc(O)cc(O)c2)c1`, for which the inhibition entry in [1] was “Active”. In data set [2], the 50% inhibitory concentration (IC50) was 7.4 µM. Besides, the Ratio IC50 in [3] is over 10.

Consider `Oc1ccc(-c2oc3cc(O)cc4c3c2-c2cc(O)cc3c2[C@H](c2cc(O)cc5c2[C@@H]4[C@H](c2ccc(O)cc2)O5)[C@@H](c2ccc(O)cc2)O3)cc1`, for which the inhibition result in data set [1] and in [4] was “Active” in each case. Moreover, the IC50 in data set [2] turned out to be 5.9 µM.

Regarding `C[C@@H]1O[C@@H](Oc2c(-c3ccc(O)cc3)oc3cc(O)cc(O)c3c2=O)[C@H](OC(=O)/C=C\c2ccc(O)cc2)[C@H](O)[C@H]1OC(=O)/C=C\c1ccc(O)cc1`, the inhibition result in data set [1] was “Active”. Also, the 50% inhibitory concentration (IC50) in [5] was 1.5 to 13.5 µM; in data set [2], 6.2 µM; in data set [4], over 400 µM.

Take `O=c1c(O)c(-c2cc(O)c(O)c(O)c2)oc2cc(O)cc(O)c12` [MYRICETIN]: the inhibition entry in data set [1] and in data set [4] was “Active” each time. For the same compound, the half-inhibitory concentration (IC50) in data set [2] amounted to 18.8 µM.

For `COc1ccc([C@H]2Oc3cc(O)cc(O)c3C(=O)[C@@H]2[C@H]2C(=O)c3c(O)cc(O)cc3O[C@@H]2c2ccc(O)cc2)cc1` [SIKOKIANIN C], the inhibition result in data set [1] was “Active”. Besides, in data set [6], the selectivity ratio is 10. Also, the IC50 is 1.5 µM in [5], 19 µM in data set [7], 9.2 µM in data set [2] and over 400 µM in data set [4].

As for `O=c1cc(-c2ccc(O)cc2)oc2c(-c3c(O)cc(O)c4c(=O)cc(-c5ccc(O)cc5)oc34)c(O)cc(O)c12` [CUPRESSUFLAVONE], the inhibition result in data set [1] is “Active”. For the same compound, the IC50 was at least 50 µM in data set [5], 11.5 µM in data set [2] and over 400 µM in data set [4].

For `Cc1cc(O)c2c(=O)c3c(O)cc(O)c4c5c(O)cc(O)c6c(=O)c7c(O)cc(C)c8c1c2c(c34)c(c78)c65` [HYPERICIN], in [1], the inhibition result was “Active”. In addition, the half-inhibitory concentration (IC50) in data set [2] came out at 3.1 µM. For the same compound, the Ratio IC50 in data set [3] was over 10.

For `NOCC(=O)O` [CARBOXYMETHOXYLAMINE], the 50% inhibitory concentration (IC50) amounted to 1 µM in data set [8]; 140 µM in data set [5]; 800 µM in [7]; 4 µM in data set [2]; 0.57 µM in [9]; 4 µM in [4].

Take `O=C(CCCCCCCCc1ccccc1)c1c(O)cc(O)cc1O`: in data set [1], the inhibition result was “Active”. In data set [2], the IC50 was determined as 8.1 µM. Besides, the Ratio IC50 in data set [3] was over 10.

With `COc1ccc(-c2cc(=O)c3c(O)cc(O)c(-c4cc(-c5cc(=O)c6c(O)cc(O)cc6o5)ccc4O)c3o2)cc1` [PODOCARPUSFLAVONE A], in data set [1], the inhibition result is “Active”. For the same compound, in [6], the selectivity ratio stood at 5. Further, the 50% inhibitory concentration (IC50) in data set [5] was 7.9 µM; in data set [7], 36 µM; in data set [2] it was 8.9 µM; in data set [4], over 400 µM.
